From article PMC2193507 (The Journal of Experimental Medicine, 2001)

Legend:
T cell proliferation = settings: in words; cited from earlier work
[1] = Isoaspartyl content of peptides; assay type: physicochemical; settings: tested at 250 pmol
Method in brief: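 Isoaspartate quantified by radiolabelled methyl incorporation using protein isoaspartyl methyltransferase and S-adenosyl-L-[methyl-3H]methionine, following the ISOQUANT kit protocol. Each peptide preparation was tested at 250 pmol. The manufacturer's standard gave an estimated 1,754 cpm per pmol. Batches had been stored frozen or at 4°C.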

type B T cells = experiment: Type B T cell hybridomas, recognition; assay type: cell-based; settings: none of the type B triggered up to the value
Method in brief: (§1)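 IL-2 release assay: I-Ak-expressing M12.C3.F6 B lymphoma cells (5 × 104) were incubated with T cell hybridomas (5 × 104) and decreasing doses of antigen (native HEL or HEL 48–61 peptide) in MEM with 10% FCS for 18 h. Supernatants went to IL-2-dependent CTLL-2 cells cultured 40 h, with [3H]thymidine for the last 24 h.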

type A T cells = experiment: Type A T cell hybridomas, recognition; assay type: cell-based; settings: all type A T cells in Table 1
Method in brief: as §1

[2] = batch RD (7/00), tryptic peptide from HEL
[3] = batch Abbt (6/98), commercial source

## murine cytochrome c peptide, residues 90–104: murine cytochrome c peptide, residues 90–104 (ERADLIAYLKKATNE; UniProt P62897 91-105, looked up, fragment)
T cell proliferation
  T cell proliferation after immunization of mice: did not trigger T cell proliferation

## 46–61: tryptic peptide from HEL
[1]; [2]
  percentage of isoaspartyl: 0.9%
  pmol of isoaspartyl: 2.1 pmol

## HEL: HEL was purchased from Sigma-Aldrich
Type B T cells
  HEL concentration up to which none of the type B T cells were triggered: > 10 µM
Type A T cells
  HEL concentration triggering all type A T cells: ~0.1 µM

## 48–63: HEL peptide 48–63, batches 1387 and Abbt (commercial source) (DGSTDYGILQINSRWW; UniProt P00698 66-81, looked up, fragment)
[1]; batch 1387 (8/99)
  percentage of isoaspartyl: 0.1%
  pmol of isoaspartyl: 0.3 pmol
[1]; [3]
  percentage of isoaspartyl: 0 (0%)
  pmol of isoaspartyl: 0 (0%) pmol
